Test results from ChEMBL document CHEMBL4017509, “A Dual Modulator of Farnesoid X Receptor and Soluble Epoxide Hydrolase To Counter Nonalcoholic Steatohepatitis” (J Med Chem, 2017).
Calls of active or inactive are those of the source. The rule behind the calls is not given here.

Legend:
[1] = target: G-protein coupled bile acid receptor 1 (Homo sapiens) (UniProt Q8TDU6); test: Antagonist activity at TGR5 (unknown origin) at 10 uM
[2] = target: Peroxisome proliferator-activated receptor alpha (Homo sapiens) (UniProt Q07869); test: Transactivation of human GAL4-fused PPARalpha ligand binding domain expressed in […] cells at 10 uM after 12 to 14 hrs by dual-glo luciferase reporter gene assay; assay type: cell-based
Chain of Peroxisome proliferator-activated receptor alpha (Homo sapiens) (Q07869 whole entry, the tested form may be a part): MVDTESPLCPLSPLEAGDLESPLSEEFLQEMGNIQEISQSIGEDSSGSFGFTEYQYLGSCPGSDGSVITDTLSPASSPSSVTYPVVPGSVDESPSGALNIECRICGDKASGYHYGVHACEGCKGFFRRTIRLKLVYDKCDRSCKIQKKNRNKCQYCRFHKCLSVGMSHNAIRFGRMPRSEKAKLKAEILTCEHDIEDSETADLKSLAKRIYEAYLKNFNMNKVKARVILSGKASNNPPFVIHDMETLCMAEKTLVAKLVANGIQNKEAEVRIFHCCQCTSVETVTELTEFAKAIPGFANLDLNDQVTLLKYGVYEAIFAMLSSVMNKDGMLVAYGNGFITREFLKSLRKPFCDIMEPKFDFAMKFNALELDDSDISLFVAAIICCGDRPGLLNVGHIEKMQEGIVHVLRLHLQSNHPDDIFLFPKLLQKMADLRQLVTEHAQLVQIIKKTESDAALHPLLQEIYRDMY
Procedure, shortened: (§1)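 HEK293T cells in DMEM/10% FCS, Opti-MEM before Lipofectamine LTX transfection with pFR-Luc reporter, pRL-SV40 and pFA-CMV GAL4–LBD plasmid. 5 h later compound in 0.1% DMSO, Opti-MEM, overnight (12−14 h). Dual luciferase; firefly/renilla ×1000 = RLU, fold over DMSO control; triplicates, ≥3 independent repeats.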

[3] = target: T1, Bile acid receptor (Homo sapiens, UniProt Q96RI1); test: Transactivation of FXR in human HepG2 cells assessed as CYP7A1 mRNA expression at 1 uM after 8 to 16 hrs by SYBR green based qRT-PCR analysis relative to DMSO control; assay type: ADME, cell-based
T1 sequence (Q96RI1 whole entry): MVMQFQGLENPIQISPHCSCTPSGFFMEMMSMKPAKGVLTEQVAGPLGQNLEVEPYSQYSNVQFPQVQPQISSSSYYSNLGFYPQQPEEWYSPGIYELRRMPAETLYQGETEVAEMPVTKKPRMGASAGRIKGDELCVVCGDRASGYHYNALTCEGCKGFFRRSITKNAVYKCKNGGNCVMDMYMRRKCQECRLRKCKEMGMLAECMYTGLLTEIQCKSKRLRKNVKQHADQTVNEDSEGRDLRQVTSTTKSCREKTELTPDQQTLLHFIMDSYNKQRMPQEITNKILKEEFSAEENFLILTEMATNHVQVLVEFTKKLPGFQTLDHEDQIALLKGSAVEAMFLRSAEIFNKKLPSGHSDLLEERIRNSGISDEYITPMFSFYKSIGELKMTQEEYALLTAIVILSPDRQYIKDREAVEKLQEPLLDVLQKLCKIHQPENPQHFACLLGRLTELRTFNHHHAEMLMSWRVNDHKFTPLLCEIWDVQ
Procedure, shortened: (§2)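 HepG2 cells incubated with test compound (0.1 and 1 μM) or 0.1% DMSO for 8 or 16 h, washed in cold PBS, RNA extracted; target mRNA by SYBR Green qRT-PCR, duplicate samples, ≥4 independent experiments; comparative ΔΔCt with GAPDH reference, vehicle set as 100%.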

[4] = target: T2, Peroxisome proliferator-activated receptor gamma (Homo sapiens) (UniProt P37231); test: Transactivation of PPARgamma in human HepG2 cells assessed as FAM3A mRNA expression at 10 uM after 8 to 16 hrs by SYBR green based qRT-PCR analysis relative to DMSO control; assay type: cell-based
T2 sequence (whole entry): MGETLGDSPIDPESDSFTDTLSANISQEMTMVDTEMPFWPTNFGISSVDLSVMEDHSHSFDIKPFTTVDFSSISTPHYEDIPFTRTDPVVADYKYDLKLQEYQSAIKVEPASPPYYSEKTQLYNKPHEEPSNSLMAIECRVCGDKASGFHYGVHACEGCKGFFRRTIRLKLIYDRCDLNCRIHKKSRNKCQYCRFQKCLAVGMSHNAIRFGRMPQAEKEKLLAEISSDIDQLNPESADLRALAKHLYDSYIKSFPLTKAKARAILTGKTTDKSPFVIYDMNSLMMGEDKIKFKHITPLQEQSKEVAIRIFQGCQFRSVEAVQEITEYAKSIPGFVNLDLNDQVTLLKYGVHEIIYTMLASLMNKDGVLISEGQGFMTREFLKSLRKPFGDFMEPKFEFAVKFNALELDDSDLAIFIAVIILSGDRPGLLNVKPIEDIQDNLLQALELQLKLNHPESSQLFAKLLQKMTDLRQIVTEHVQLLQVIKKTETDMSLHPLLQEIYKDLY
Procedure, shortened: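 HepG2 cells treated 8 or 16 h with compound or 0.1% DMSO, washed in cold PBS, RNA extracted; SYBR Green qRT-PCR in duplicate, ≥4 independent experiments (n = 3 for CD36/FAM3A). ΔΔCt method with GAPDH reference; expression as % of vehicle (100%). Pioglitazone 1 μM used as positive control for the PPARγ genes.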

[5] = target: Retinoic acid receptor gamma (Homo sapiens) (UniProt P13631); test: Transactivation of human GAL4-fused RARgamma ligand binding domain expressed in […] cells at 10 uM after 12 to 14 hrs by dual-glo luciferase reporter gene assay; assay type: cell-based; procedure, shortened: as §1
Chain of Retinoic acid receptor gamma (Homo sapiens) (P13631 whole entry, the tested form may be a part): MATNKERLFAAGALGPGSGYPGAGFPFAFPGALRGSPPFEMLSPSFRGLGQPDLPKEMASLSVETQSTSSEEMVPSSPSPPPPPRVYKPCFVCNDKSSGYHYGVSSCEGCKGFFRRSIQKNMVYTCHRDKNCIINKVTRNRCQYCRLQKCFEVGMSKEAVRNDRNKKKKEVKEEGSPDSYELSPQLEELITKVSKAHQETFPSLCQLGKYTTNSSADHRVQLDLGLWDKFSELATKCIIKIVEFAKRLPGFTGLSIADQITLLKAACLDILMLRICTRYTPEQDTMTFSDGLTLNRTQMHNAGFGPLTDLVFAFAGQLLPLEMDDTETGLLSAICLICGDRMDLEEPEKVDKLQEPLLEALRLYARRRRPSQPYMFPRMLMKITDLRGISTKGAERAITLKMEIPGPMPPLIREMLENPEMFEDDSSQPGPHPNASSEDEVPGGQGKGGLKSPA

[6] = target: T3, Bile acid receptor (Homo sapiens) (UniProt Q96RI1); test: Transactivation of FXR in human HepG2 cells assessed as SHP mRNA expression at 1 uM after 8 to 16 hrs by SYBR green based qRT-PCR analysis relative to DMSO control; assay type: cell-based; procedure, shortened: as §2
T3 sequence (whole entry): T1 sequence (Q96RI1 whole entry)

[7] = target: Retinoic acid receptor RXR-alpha (Homo sapiens) (UniProt P19793); test: Transactivation of human GAL4-fused RXRalpha ligand binding domain expressed in […] cells at 10 uM after 12 to 14 hrs by dual-glo luciferase reporter gene assay; assay type: cell-based; procedure, shortened: as §1
Chain of Retinoic acid receptor RXR-alpha (Homo sapiens) (P19793 whole entry, the tested form may be a part): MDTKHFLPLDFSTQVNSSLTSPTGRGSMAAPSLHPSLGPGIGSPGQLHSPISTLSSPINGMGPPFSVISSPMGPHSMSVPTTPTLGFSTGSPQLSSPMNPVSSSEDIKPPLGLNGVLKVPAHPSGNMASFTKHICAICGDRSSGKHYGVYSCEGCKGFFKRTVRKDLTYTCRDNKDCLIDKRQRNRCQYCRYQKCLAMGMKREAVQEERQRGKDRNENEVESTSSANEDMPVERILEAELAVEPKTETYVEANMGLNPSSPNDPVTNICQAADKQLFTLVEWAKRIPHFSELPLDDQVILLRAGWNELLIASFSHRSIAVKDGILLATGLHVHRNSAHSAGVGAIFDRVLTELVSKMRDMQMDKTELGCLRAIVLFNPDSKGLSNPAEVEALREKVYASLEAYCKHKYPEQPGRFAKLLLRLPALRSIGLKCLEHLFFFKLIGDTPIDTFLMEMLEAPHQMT

[8] = target: Peroxisome proliferator-activated receptor delta (Homo sapiens) (UniProt Q03181); test: Transactivation of human GAL4-fused PPARdelta ligand binding domain expressed in […] cells at 10 uM after 12 to 14 hrs by dual-glo luciferase reporter gene assay; assay type: cell-based; procedure, shortened: as §1
Chain of Peroxisome proliferator-activated receptor delta (Homo sapiens) (Q03181 whole entry, the tested form may be a part): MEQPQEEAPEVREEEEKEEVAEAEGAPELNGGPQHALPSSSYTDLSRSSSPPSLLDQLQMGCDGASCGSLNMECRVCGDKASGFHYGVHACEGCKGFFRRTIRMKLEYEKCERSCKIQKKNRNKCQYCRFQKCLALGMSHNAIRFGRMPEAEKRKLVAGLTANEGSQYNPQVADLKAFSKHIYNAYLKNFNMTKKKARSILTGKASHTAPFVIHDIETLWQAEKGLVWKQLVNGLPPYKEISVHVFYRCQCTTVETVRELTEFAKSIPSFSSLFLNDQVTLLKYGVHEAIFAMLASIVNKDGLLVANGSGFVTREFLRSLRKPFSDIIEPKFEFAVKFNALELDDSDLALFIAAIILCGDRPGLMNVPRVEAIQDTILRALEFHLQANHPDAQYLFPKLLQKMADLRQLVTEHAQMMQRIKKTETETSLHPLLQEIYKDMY

[9] = target: Nuclear receptor subfamily 1 group I member 3 (Homo sapiens, UniProt Q14994); test: Transactivation of human GAL4-fused CAR ligand binding domain expressed in […] cells at 10 uM after 12 to 14 hrs by dual-Glo luciferase reporter gene assay; assay type: cell-based; procedure, shortened: as §1
Chain of Nuclear receptor subfamily 1 group I member 3 (Q14994 whole entry, the tested form may be a part): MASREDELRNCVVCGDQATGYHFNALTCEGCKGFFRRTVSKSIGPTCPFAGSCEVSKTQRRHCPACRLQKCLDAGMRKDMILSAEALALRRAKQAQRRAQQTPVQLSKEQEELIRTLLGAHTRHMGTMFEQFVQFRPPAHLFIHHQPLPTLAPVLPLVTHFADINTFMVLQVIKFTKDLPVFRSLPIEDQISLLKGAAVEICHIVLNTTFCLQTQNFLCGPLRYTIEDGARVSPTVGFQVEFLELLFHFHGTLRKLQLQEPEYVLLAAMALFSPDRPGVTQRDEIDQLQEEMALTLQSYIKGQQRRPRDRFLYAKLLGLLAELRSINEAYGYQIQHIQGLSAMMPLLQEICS

[10] = target: Retinoic acid receptor RXR-beta (Homo sapiens) (UniProt P28702); test: Transactivation of human GAL4-fused RXRbeta ligand binding domain expressed in […] cells at 10 uM after 12 to 14 hrs by dual-glo luciferase reporter gene assay; assay type: cell-based; procedure, shortened: as §1
Chain of Retinoic acid receptor RXR-beta (Homo sapiens) (P28702 whole entry, the tested form may be a part): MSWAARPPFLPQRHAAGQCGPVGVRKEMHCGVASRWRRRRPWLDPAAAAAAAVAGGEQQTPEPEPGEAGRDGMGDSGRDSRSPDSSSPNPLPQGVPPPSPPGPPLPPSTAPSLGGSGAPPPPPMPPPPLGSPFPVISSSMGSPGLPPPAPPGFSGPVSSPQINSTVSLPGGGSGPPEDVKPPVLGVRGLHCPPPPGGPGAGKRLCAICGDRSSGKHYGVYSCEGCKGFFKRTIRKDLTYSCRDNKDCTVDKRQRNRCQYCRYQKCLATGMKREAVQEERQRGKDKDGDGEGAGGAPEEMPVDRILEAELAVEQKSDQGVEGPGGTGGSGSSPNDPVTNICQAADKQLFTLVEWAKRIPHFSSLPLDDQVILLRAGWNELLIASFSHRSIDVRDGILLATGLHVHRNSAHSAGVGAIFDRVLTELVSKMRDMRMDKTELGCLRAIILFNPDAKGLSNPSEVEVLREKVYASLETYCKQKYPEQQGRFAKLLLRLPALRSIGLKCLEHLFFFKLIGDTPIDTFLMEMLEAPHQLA

[11] = target: Oxysterols receptor LXR-alpha (Homo sapiens) (UniProt Q13133); test: Transactivation of human GAL4-fused LXRalpha ligand binding domain expressed in […] cells at 10 uM after 12 to 14 hrs by dual-glo luciferase reporter gene assay; assay type: cell-based; procedure, shortened: as §1
Chain of Oxysterols receptor LXR-alpha (Homo sapiens) (Q13133 whole entry, the tested form may be a part): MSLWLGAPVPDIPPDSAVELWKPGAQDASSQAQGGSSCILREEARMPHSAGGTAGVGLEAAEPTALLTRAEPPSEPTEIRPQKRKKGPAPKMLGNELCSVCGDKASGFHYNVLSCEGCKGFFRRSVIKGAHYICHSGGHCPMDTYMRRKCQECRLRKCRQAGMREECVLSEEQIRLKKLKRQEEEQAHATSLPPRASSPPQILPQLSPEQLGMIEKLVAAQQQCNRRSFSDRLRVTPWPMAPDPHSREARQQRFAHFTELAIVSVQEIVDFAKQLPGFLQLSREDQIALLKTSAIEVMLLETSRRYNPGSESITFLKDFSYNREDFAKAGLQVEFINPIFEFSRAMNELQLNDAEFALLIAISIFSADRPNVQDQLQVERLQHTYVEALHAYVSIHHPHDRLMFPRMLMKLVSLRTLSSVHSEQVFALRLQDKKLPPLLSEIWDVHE

[12] = Metabolic stability in Sprague-Dawley rat liver microsomes assessed as compound remaining at 10 uM after 60 mins by HPLC analysis; assay type: ADME, microsome; conditions: read-out: Stability
[13] = target: T2, Peroxisome proliferator-activated receptor gamma (Homo sapiens); test: Transactivation of human GAL4-fused PPARgamma ligand binding domain expressed in HEL293T cells at 10 uM after 12 to 14 hrs by dual-glo luciferase reporter gene assay relative to pioglitazone; assay type: cell-based
[14] = target: T3, Bile acid receptor (Homo sapiens); test: Transactivation of human FXR expressed in human HeLa cells co-expressing BSEP at 50 uM after 24 hrs by dual-glo luciferase reporter gene assay relative to GW4064; assay type: cell-based
Procedure, shortened: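 HeLa cells in DMEM/10% FCS at 37 °C, 5% CO2; switched to 0.5% charcoal-stripped FCS before calcium phosphate co-transfection with pcDNA3-hFXR, pSG5-hRXR, BSEP promoter–firefly luciferase reporter and pRL-SV40 renilla. Compound in 0.1% DMSO, phenol red-free medium, 24 h.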

Chain of G-protein coupled bile acid receptor 1 (Homo sapiens) (Q8TDU6 whole entry, the tested form may be a part): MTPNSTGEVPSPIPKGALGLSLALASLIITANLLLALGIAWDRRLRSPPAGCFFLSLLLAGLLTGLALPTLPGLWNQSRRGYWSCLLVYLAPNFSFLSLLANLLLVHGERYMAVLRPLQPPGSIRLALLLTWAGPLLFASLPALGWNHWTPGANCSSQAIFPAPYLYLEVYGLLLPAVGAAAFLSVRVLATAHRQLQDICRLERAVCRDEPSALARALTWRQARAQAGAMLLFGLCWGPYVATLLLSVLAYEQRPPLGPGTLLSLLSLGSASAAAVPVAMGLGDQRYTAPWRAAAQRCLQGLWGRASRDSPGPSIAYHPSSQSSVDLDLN

For `CC(C)(C)c1ccc(C(=O)NCc2ccc(NS(C)(=O)=O)cc2Cl)cc1`, the inhibition [1] was “inactive”, the Activity [2] was “inactive” and the Activity [3] was 52%. The Activity [4] was 142%, the Activity [5] was “inactive” and the Activity [6] was 317%. The Activity [7] was “inactive”, the Activity [8] was “inactive” and the Activity [9] was “Not Active”. The Activity [10] was “inactive”, the Activity [11] was “inactive” and the remaining at 1 h, 10 µM [12] was > 50%. The Emax [13] was 30% and the Emax [14] was 35%.
